The results in this text go back to ChEMBL document CHEMBL2440102, “Furanylazaindoles: potent anticancer agents in vitro and in vivo” (J Med Chem, 2013).

The target in test [1] is T1, Tubulin (Homo sapiens) (UniProt P68371+Q9H4B7+P0DPH7+P68366+Q13509+Q71U36+P04350+Q3ZCM7+P07437+P68363+Q9BQE3+Q6PEY2+Q13885+Q9BVA1+Q9BUF5). The test is described as follows: Displacement of [3H]-colchicine from biotin-labeled tubulin (unknown origin) at 1 uM after 2 hrs by scintillation proximity assay relative to control. Type of test: protein-complex assay.
In test [2] the target is T1, Tubulin (Homo sapiens). The test is described as follows: Displacement of [3H]-colchicine from biotin-labeled tubulin (unknown origin) at 5 uM after 2 hrs by scintillation proximity assay relative to control. Type of test: protein-complex assay. In general terms: Displacement assays read how much labelled ligand stays bound in the presence of the test substance.
For test [3], the system named is HUVEC. The test is described as follows: Induction of vascular disrupting activity in HUVEC assessed as VEGF-induced tube formation at 1000 nM after 4 hrs by microscopic analysis. Type of test: functional, cell-based. To be noted: Homo sapiens. A digest of the protocol:
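HUVECs plated at 2×10^4 cells/well on Matrigel in 20% FBS M199 with 20 ng/mL VEGF; capillaries formed over 4 h before compound or DMSO vehicle added. Imaged at addition and 4 h later; capillary tube networks counted manually under microscope (100×). Expressed relative to vehicle; mean ± SD of three separate experiments.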

Test [4] in a line: Inhibition of bovine brain MAP-rich tubulin polymerization measured every 30 secs for 30 mins by turbidometric method. More on the design: species or system Bos taurus.
A short description of test [5]: Cytotoxicity against human KB-7d cells overexpressing MRP assessed as growth inhibition after 72 hrs by methylene blue staining-based assay. Type of test: functional, cell-based. Particulars: KB7D.
In test [6] the test system is KB. The test is described as follows: Cytotoxicity against human KB cells assessed as growth inhibition after 72 hrs by methylene blue staining-based assay. Type of test: functional, cell-based.
Test [7] has as its system KB. The test is described as follows: Induction of microtubule depolymerization in human KB cells at 1 uM after 6 hrs by immunofluorescence microscopic analysis. Type of test: cell-based. The method, boiled down: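 KB cells on coverslips exposed to compound for 6 h; fixed in MeOH/Me2CO (1:1) at -20 °C for 1 h, blocked with 5% skim milk in PBS for 1 h, then anti-α-tubulin monoclonal (1:500) for 2 h and FITC-conjugated secondary (1:200) for 1 h at room temperature. Microtubule network viewed by fluorescence microscopy.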

In test [8] the target is Tubulin. Kind of test: Displacement of [3H]-colchicine from biotin-labeled tubulin (unknown origin) after 2 hrs by scintillation proximity assay. Type of test: protein-complex assay, Homo sapiens.
The nature of test [9]: Cytotoxicity against human KB-VIN10 cells overexpressing P-gp170/MDR assessed as growth inhibition after 72 hrs by methylene blue staining-based assay. Type of test: functional, cell-based. Particulars: KB-VIN10, 72 h.
Test [10] can be described thus: Cytotoxicity against human KB-S15 cells overexpressing P-gp170/MDR assessed as growth inhibition after 72 hrs by methylene blue staining-based assay. To be noted: KB-S15, 72 h. Type of test: functional, cell-based.
Test [11] deals with MKN-45. The test is described as follows: Cytotoxicity against human MKN45 cells assessed as growth inhibition after 72 hrs by methylene blue staining-based assay. Type of test: functional, cell-based. To be noted: MKN-45, 72 h.
A short description of test [12]: Cytotoxicity against human H460 cells assessed as growth inhibition after 72 hrs by methylene blue staining-based assay. Type of test: functional, cell-based. Particulars: NCI-H460, 72 h.
Test [13] concerns HUVEC. Kind of test: Induction of vascular disrupting activity in HUVEC assessed as VEGF-induced tube formation at 100 to 1000 nM after 4 hrs by microscopic analysis. Type of test: functional, cell-based. To be noted: Homo sapiens.
Test [14] has as its system HT-29. The test is described as follows: Cytotoxicity against human HT-29 cells assessed as growth inhibition after 72 hrs by methylene blue staining-based assay. Type of test: functional, cell-based. To be noted: HT-29, 72 h.

Each structure is given as a SMILES string. Activity calls are given as the source filed them. The calls are words filed in the database; no cut-off is given here.

Usually inhibition stands for the drop in the measured response relative to a control, in per cent. `COc1ccc(S(=O)(=O)n2ccc3ccnc(-c4ccccc4)c32)cc1`: the figures for the inhibition in [1] and in test [2] were 42% and 63%, respectively.

Turning to `COc1ccc(S(=O)(=O)n2ccc3ccnc(-c4ccc(N(C)C)cc4)c32)cc1`, the inhibition in [1] is 41%; in [2], 74%.

With `O=c1[nH]cc(F)c(=O)[nH]1`, in [3], the outcome was inactive.

What is called IC50 is the concentration needed to halve the response being measured. Compound `COc1ccc(/C=C\c2cc(OC)c(OC)c(OC)c2)cc1O` [COMBRETASTATIN A4] returned an IC50 in [4] of 2100 nM.

As for `CC(=O)O[C@H]1C(=O)[C@@]2(C)[C@H]([C@H](OC(=O)c3ccccc3)[C@]3(O)C[C@H](OC(=O)[C@H](O)[C@@H](NC(=O)c4ccccc4)c4ccccc4)C(C)=C1C3(C)C)[C@]1(OC(C)=O)CO[C@@H]1C[C@@H]2O` [PACLITAXEL], the IC50 in test [5] turned out to be 7.9 nM; in test [6], 4.1 nM. For the same compound, in test [7], the result was inactive.

With `COc1ccc(S(=O)(=O)n2ccc3ccnc(-c4ccc([N+](=O)[O-])cc4)c32)cc1`, the inhibition in test [1] was 21%; in test [2], 46%.

Broadly, the Ki is a measure of affinity in units of concentration, obtained from inhibition or displacement. Low values mean tighter binding, high ones weaker binding. In turn, `COc1ccc(S(=O)(=O)n2ccc3ccnc(-c4ccco4)c32)cc1` had a Ki in test [8] of 380 nM. Further, the figures for the inhibition in test [1] and in test [2] were 63% and 81%, respectively.

On to `COc1ccc(S(=O)(=O)n2ccc3ccnc(-c4ccc(C(F)(F)F)cc4)c32)cc1`, for which the inhibition in [1] came to 35%; in [2], 65%.

For `CC[C@]1(O)C[C@H]2CN(CCc3c([nH]c4ccccc34)[C@@](C(=O)OC)(c3cc4c(cc3OC)N(C=O)[C@H]3[C@@](O)(C(=O)OC)[C@H](OC(C)=O)[C@]5(CC)C=CCN6CC[C@]43[C@@H]65)C2)C1` [VINCRISTINE], the IC50 in test [5] was determined as 1.2 nM; in test [6], 0.6 nM.

On to `COc1ccc(S(=O)(=O)n2ccc3ccnc(-c4ccncc4)c32)cc1`, for which the values for the inhibition in test [1] and in test [2] were 35% and 59%, respectively.

With `COc1ccc(S(=O)(=O)Nc2cccnc2Nc2ccc(O)cc2)cc1` [ABT-751], the IC50 in test [9] came to 227 nM; in [10] it was 206 nM; in test [11], 166 nM; in test [12], 218 nM; in test [5], 205 nM; in [6], 251 nM. Besides, the figures for the IC50 in test [14] and in [4] were 339 nM and 3300 nM, respectively. The compound also had a Ki in test [8] of 1510 nM. Further, the outcome in [13] was Active.

For `COc1ccc(S(=O)(=O)n2ccc3ccnc(-c4cccs4)c32)cc1`, the inhibition in test [1] was 30%; in test [2] it was 70%.

As for `COc1cc([C@@H]2c3cc4c(cc3[C@@H](O[C@@H]3O[C@@H]5CO[C@@H](C)O[C@H]5[C@H](O)[C@H]3O)[C@H]3COC(=O)[C@H]23)OCO4)cc(OC)c1O` [ETOPOSIDE], the IC50 in test [9] is 23000 nM; in test [10] it was 3500 nM; in [5], 54000 nM.

With `COc1ccc(S(=O)(=O)n2ccc3ccnc(-c4ccc(Cl)cc4)c32)cc1`, the inhibition in [1] was 41%; in test [2], 72%.

In the case of `COc1cc2c(c(OC)c1OC)-c1ccc(OC)c(=O)cc1[C@@H](NC(C)=O)CC2` [COLCHICINE], the IC50 in test [9] was determined as 122 nM; in [10] it was 35.4 nM; in test [11] it was 11.5 nM; in test [12], 19.8 nM; in test [5] it was 51.8 nM; in [14] it was 15.2 nM. Also, the result in test [7] was Active.
